# Measured values published in ChEMBL document CHEMBL1156417, “Transferable resistance to aminoglycosides by methylation of G1405 in 16S rRNA and to hydrophilic fluoroquinolones by QepA-mediated efflux in Escherichia coli” (2007).
# Tests used:
# Type in all cases: functional
# Escherichia coli [1] = test: Antibacterial activity against Escherichia coli 1540 isolate by […]
# Summary of the method: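 Disk diffusion on Mueller-Hinton agar following Comité de l'Antibiogramme de la Société Française de Microbiologie standards; clinical isolate from Belgian hospital screening; strains grown in brain heart infusion broth or agar at 37°C.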
# Escherichia coli [2] = test: Antibacterial activity against Escherichia coli TOP10 in presence of 40 ug/ml efflux pump inhibitor 1-(1-naphthylmethyl)-piperazine by Etest
# Escherichia coli [3] = test: Antibacterial activity against Escherichia coli TOP10 containing pAT851 plasmid by Etest
# Summary of the method: (§1)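 MIC read by Etest on Mueller-Hinton agar after 24 h incubation. Strains were grown in brain heart infusion broth or on agar at 37°C. C600Rif served as the conjugation recipient and TOP10 as the transformation recipient.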
# Escherichia coli [4] = test: Antibacterial activity against Escherichia coli TOP10 containing pIP1206 plasmid by Etest; summary of the method: as §1
# Escherichia coli [5] = test: Antibacterial activity against Escherichia coli TOP10 by Etest; summary of the method: as §1
# Escherichia coli [6] = test: Antibacterial activity against Escherichia coli C600Rif by Etest; summary of the method: as §1
# Escherichia coli [7] = test: Antibacterial activity against Escherichia coli TOP10 in presence of 50 ug/ml efflux pump inhibitor phenyl-arginine-beta-naphthylamide by Etest
# Escherichia coli [8] = test: Antibacterial activity against Escherichia coli TOP10 containing pIP1206 plasmid in presence of 50 ug/ml efflux pump inhibitor phenyl-arginine-beta-naphthylamide by Etest
# Escherichia coli [9] = test: Antibacterial activity against Escherichia coli C600Rif in presence of 50 ug/ml efflux pump inhibitor phenyl-arginine-beta-naphthylamide by Etest
# Escherichia coli [10] = test: Antibacterial activity against Escherichia coli TOP10 containing pIP1206 plasmid in presence of 40 ug/ml efflux pump inhibitor 1-(1-naphthylmethyl)-piperazine by Etest
# Escherichia coli [11] = test: Antibacterial activity against Escherichia coli TOP10 containing pAT851 in presence of 40 ug/ml efflux pump inhibitor 1-(1-naphthylmethyl)-piperazine by Etest
# Escherichia coli [12] = test: Antibacterial activity against Escherichia coli TOP10 containing pAT851 in presence of 50 ug/ml efflux pump inhibitor phenyl-arginine-beta-naphthylamide by Etest
# Escherichia coli [13] = test: Antibacterial activity against Escherichia coli C600Rif in presence of 40 ug/ml efflux pump inhibitor 1-(1-naphthylmethyl)-piperazine by Etest
# Escherichia coli [14] = test: Antibacterial activity against Escherichia coli C600Rif containing pIP1206 plasmid by Etest; summary of the method: as §1
# Escherichia coli [15] = test: microbe, parasite or virus in culture
# Escherichia coli [16] = test: Antibacterial activity against Escherichia coli C600Rif containing pIP1206 plasmid in presence of 50 ug/ml efflux pump inhibitor phenyl-arginine-beta-naphthylamide by Etest
structure (smiles),measurement,setting,value
CO/N=C(\C(=O)N[C@@H]1C(=O)N2C(C(=O)O)=C(COC(C)=O)CS[C@H]12)c1csc(N)n1 [CEFOTAXIME],MIC,Escherichia coli [1],32 µg/mL
CCn1cc(C(=O)O)c(=O)c2cc(F)c(N3CCNCC3)cc21 [NORFLOXACIN],MIC,Escherichia coli [2],0.016 µg/mL
same,MIC,Escherichia coli [3],0.19 µg/mL
same,MIC,Escherichia coli [4],0.38 µg/mL
same,MIC,Escherichia coli [5],0.032 µg/mL
same,MIC,Escherichia coli [6],0.064 µg/mL
same,MIC,Escherichia coli [7],0.016 µg/mL
same,MIC,Escherichia coli [8],0.016 µg/mL
same,MIC,Escherichia coli [9],0.032 µg/mL
same,MIC,Escherichia coli [10],0.016 µg/mL
same,MIC,Escherichia coli [11],0.016 µg/mL
same,MIC,Escherichia coli [12],0.016 µg/mL
same,MIC,Escherichia coli [13],0.047 µg/mL
same,MIC,Escherichia coli [14],1.5 µg/mL
same,MIC,Escherichia coli [15],0.064 µg/mL
same,MIC,Escherichia coli [16],0.047 µg/mL
CC[n+]1c(-c2ccccc2)c2cc(N)ccc2c2ccc(N)cc21.[Br-] [HOMIDIUM BROMIDE],MIC,Escherichia coli [2],64 µg/mL
same,MIC,Escherichia coli [3],128 µg/mL
same,MIC,Escherichia coli [4],128 µg/mL
same,MIC,Escherichia coli [5],128 µg/mL
same,MIC,Escherichia coli [6],128 µg/mL
same,MIC,Escherichia coli [7],64 µg/mL
same,MIC,Escherichia coli [8],64 µg/mL
same,MIC,Escherichia coli [9],128 µg/mL
same,MIC,Escherichia coli [10],64 µg/mL
same,MIC,Escherichia coli [11],64 µg/mL
same,MIC,Escherichia coli [12],128 µg/mL
same,MIC,Escherichia coli [13],64 µg/mL
same,MIC,Escherichia coli [14],128 µg/mL
same,MIC,Escherichia coli [15],64 µg/mL
same,MIC,Escherichia coli [16],64 µg/mL
CCN[C@@H]1C[C@H](N)[C@@H](O[C@H]2OC(CN)=CC[C@H]2N)[C@H](O)[C@H]1O[C@H]1OC[C@](C)(O)[C@H](NC)[C@H]1O [NETILMICIN],MIC,Escherichia coli [1],> 512 µg/mL
CCn1cc(C(=O)O)c(=O)c2cc(F)c(N3CCN(C)CC3)cc21 [PEFLOXACIN],MIC,Escherichia coli [4],0.023 µg/mL
same,MIC,Escherichia coli [6],0.094 µg/mL
same,MIC,Escherichia coli [14],0.094 µg/mL
COc1c(N2C[C@@H]3CCCN[C@@H]3C2)c(F)cc2c(=O)c(C(=O)O)cn(C3CC3)c12 [MOXIFLOXACIN],MIC,Escherichia coli [2],0.002 µg/mL
same,MIC,Escherichia coli [3],0.004 µg/mL
same,MIC,Escherichia coli [4],0.006 µg/mL
same,MIC,Escherichia coli [5],0.004 µg/mL
same,MIC,Escherichia coli [6],0.064 µg/mL
same,MIC,Escherichia coli [7],0.002 µg/mL
same,MIC,Escherichia coli [8],0.002 µg/mL
same,MIC,Escherichia coli [9],0.032 µg/mL
same,MIC,Escherichia coli [10],0.002 µg/mL
same,MIC,Escherichia coli [11],0.002 µg/mL
same,MIC,Escherichia coli [12],0.002 µg/mL
same,MIC,Escherichia coli [13],0.032 µg/mL
same,MIC,Escherichia coli [14],0.094 µg/mL
same,MIC,Escherichia coli [15],0.032 µg/mL
same,MIC,Escherichia coli [16],0.006 µg/mL
CN(C)[C@@H]1C(O)=C(C(N)=O)C(=O)[C@@]2(O)C(O)=C3C(=O)c4c(O)cccc4[C@@](C)(O)[C@H]3C[C@@H]12 [TETRACYCLINE],MIC,Escherichia coli [1],> 256 µg/mL
C[C@H]1COc2c(N3CCN(C)CC3)c(F)cc3c(=O)c(C(=O)O)cn1c23.C[C@H]1COc2c(N3CCN(C)CC3)c(F)cc3c(=O)c(C(=O)O)cn1c23.O [LEVOFLOXACIN],MIC,Escherichia coli [4],0.006 µg/mL
same,MIC,Escherichia coli [5],0.006 µg/mL
same,MIC,Escherichia coli [6],0.032 µg/mL
same,MIC,Escherichia coli [14],0.032 µg/mL
O=C(N[C@H](CO)[C@H](O)c1ccc([N+](=O)[O-])cc1)C(Cl)Cl [CHLORAMPHENICOL],MIC,Escherichia coli [1],> 256 µg/mL
O=C(O)c1cn(C2CC2)c2cc(N3CCNCC3)c(F)cc2c1=O [CIPROFLOXACIN],MIC,Escherichia coli [4],0.023 µg/mL
same,MIC,Escherichia coli [1],> 32 µg/mL
same,MIC,Escherichia coli [6],0.023 µg/mL
COc1c(N2CCNC(C)C2)c(F)cc2c(=O)c(C(=O)O)cn(C3CC3)c12 (centres undefined) [GATIFLOXACIN],MIC,Escherichia coli [2],0.002 µg/mL
same,MIC,Escherichia coli [3],0.003 µg/mL
same,MIC,Escherichia coli [4],0.003 µg/mL
same,MIC,Escherichia coli [5],0.003 µg/mL
same,MIC,Escherichia coli [6],0.023 µg/mL
same,MIC,Escherichia coli [7],0.002 µg/mL
same,MIC,Escherichia coli [8],0.002 µg/mL
same,MIC,Escherichia coli [9],0.016 µg/mL
same,MIC,Escherichia coli [10],0.002 µg/mL
same,MIC,Escherichia coli [11],0.002 µg/mL
same,MIC,Escherichia coli [12],0.002 µg/mL
same,MIC,Escherichia coli [13],0.016 µg/mL
same,MIC,Escherichia coli [14],0.032 µg/mL
same,MIC,Escherichia coli [15],0.016 µg/mL
same,MIC,Escherichia coli [16],0.012 µg/mL
NC[C@H]1O[C@H](O[C@H]2[C@H](O)[C@@H](O[C@H]3O[C@H](CO)[C@@H](O)[C@H](N)[C@H]3O)[C@H](N)C[C@@H]2N)[C@H](N)C[C@@H]1O [TOBRAMYCIN],MIC,Escherichia coli [1],> 512 µg/mL
CCn1cc(C(=O)O)c(=O)c2ccc(C)nc21 [NALIDIXIC ACID],MIC,Escherichia coli [2],1 µg/mL
same,MIC,Escherichia coli [3],1.5 µg/mL
same,MIC,Escherichia coli [4],1.5 µg/mL
same,MIC,Escherichia coli [5],1.5 µg/mL
same,MIC,Escherichia coli [6],2 µg/mL
same,MIC,Escherichia coli [7],1 µg/mL
same,MIC,Escherichia coli [8],1 µg/mL
same,MIC,Escherichia coli [9],1.5 µg/mL
same,MIC,Escherichia coli [10],1 µg/mL
same,MIC,Escherichia coli [11],1 µg/mL
same,MIC,Escherichia coli [12],1 µg/mL
same,MIC,Escherichia coli [13],1.5 µg/mL
same,MIC,Escherichia coli [14],2 µg/mL
same,MIC,Escherichia coli [15],1.5 µg/mL
same,MIC,Escherichia coli [16],1.5 µg/mL
NCC[C@H](O)C(=O)N[C@@H]1C[C@H](N)[C@@H](O[C@H]2O[C@H](CN)[C@@H](O)[C@H](O)[C@H]2O)[C@H](O)[C@H]1O[C@H]1O[C@H](CO)[C@@H](O)[C@H](N)[C@H]1O [AMIKACIN],MIC,Escherichia coli [1],> 512 µg/mL
CN(C)c1ccc(O)c2c1C[C@H]1C[C@H]3[C@H](N(C)C)C(O)=C(C(N)=O)C(=O)[C@@]3(O)C(O)=C1C2=O [MINOCYCLINE],MIC,Escherichia coli [1],16 µg/mL
CC1(C)S[C@@H]2[C@H](NC(=O)[C@H](N)c3ccccc3)C(=O)N2[C@H]1C(=O)O [AMPICILLIN],MIC,Escherichia coli [1],> 256 µg/mL
NC[C@H]1O[C@H](O[C@H]2[C@H](O)[C@@H](O[C@H]3O[C@H](CO)[C@@H](O)[C@H](N)[C@H]3O)[C@H](N)C[C@@H]2N)[C@H](O)[C@@H](O)[C@@H]1O [KANAMYCIN],MIC,Escherichia coli [1],> 512 µg/mL
